Laboratory results published in ChEMBL document CHEMBL4513216, “Probing the Open Global Health Chemical Diversity Library for Multistage-Active Starting Points for Next-Generation Antimalarials” (ACS Infect Dis, 2020).

Assay: Toxicity liver stage against HepG2, at 10uM
Format: cell-based
Parameters: test concentration 10 uM, cell line HepG2-A16-CD81EGFP
Conditions: human, HepG2-A16-CD81EGFP cells; read-out: INHIBITION
Procedure, shortened: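 Uninfected HepG2-A16-CD81EGFP cells, 3 × 10^3 per well, 1536-well, plated on prespotted compound at 10 μM final, parasite-free screening media added to match infected plates; puromycin 10 μM positive, DMSO 0.5% negative; run in parallel with 48 h PbLuc assay at 37 °C, 5% CO2; viability by CellTiter-Glo luminescence, normalized to controls.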

SMILES | cytotoxicity at 10 µM [%]
Cn1ncc2c1NC(=O)CC2c1cccs1 (configuration not stated) | -0.585
O=C(c1ccnnc1)N1CC[C@@H](O)[C@@H]1Cc1ccccc1 | 5.03
O=S(=O)(c1cccc(F)c1)N1C[C@@H]2COC[C@]2(COCC2CC2)C1 | 12.5
COc1ccc(OCC(=O)n2nc(C)c(C)c2C)cc1 | -6.32
O=C(c1ccco1)N1CCC2(CCC(=O)N2Cc2cccc(F)c2)CC1 | 2.84
CC(C)C(=O)N1CCC2(CCCN(CCOc3ccccc3)C2)C1 (configuration not stated) | 6.71
Cc1cc(=O)[nH]c(NC2CCN(S(=O)(=O)c3ccccc3)CC2)n1 | -3.02
O=C(c1ccncc1)N1CCc2[nH]nc(Nc3ccccc3)c2C1 | 3.13
Cc1c[nH]c(C2COCCN2C(=O)CCc2c(C)n[nH]c2C)n1 (configuration not stated) | -0.615
CCCNC(=O)C1(Cc2cc(-c3ccccc3)no2)CCN(C(C)=O)C1 (configuration not stated) | 6.6
Cc1cc(C)n(Cc2cccc(C(=O)N3CCOCC3(C)C)c2)n1 | -3.51
N#Cc1cnc2c(F)cc(F)cc2c1NC1CCN(CC(N)=O)CC1 | -2.89
CN(C)c1ccc(CNC(=O)Nc2ccc(S(=O)(=O)C(F)F)cc2)cc1 | 9.25
O=C(CCc1cc(Br)cs1)NCCCn1ccnc1 | 1.08
NC(=O)C(NC(=O)c1ccc(NC2CC2)nc1)c1ccccc1 (configuration not stated) | 10.8
CCSCc1ccnc(NC(=O)C2CCCO2)c1 (configuration not stated) | 5.39
CC(=O)c1cc(Br)cc(F)c1OCC(=O)NC1CC1 | -6.16
COC(=O)c1ccc(NC(C)c2ccc3c(c2)CC(=O)N3)nn1 (configuration not stated) | 3.82
CN1CCOC(CNC(=O)CCCc2ccccc2)C1 (configuration not stated) | -0.95
Cc1nc(CN2CCN(c3ccc(SC(C)C)nn3)CC2)cs1 | 5.71
CCOc1ccc(Cl)c(C(=O)N2CCCC(c3cc(C)[nH]n3)C2)n1 (configuration not stated) | 8.83
COC1CCN(c2ccc(F)cc2CN(C)CC(N)=O)CC1 | -6.91
CN(CCNC(=O)c1ccnc(-n2ccnc2)c1)C1CC1 | 3.31

SMILES | cytotoxicity at 10 µM [%]
Cc1cc(CC(=O)NCC(O)COc2ccc(F)c(F)c2)n[nH]1 (configuration not stated) | -7.66
CCS(=O)(=O)CC(=O)NC(C)c1ccccc1Oc1ccccc1 (configuration not stated) | -2.97
c1coc(-c2nc(CN3CCOC(Cn4cccn4)C3)cs2)c1 (configuration not stated) | -6.45
CC1CCCCN1CCNC(=O)c1ccccc1N1CCOCC1 (configuration not stated) | -4.14
Cc1cc(N2CCN(c3ccc(=O)[nH]n3)CC2)nc(-c2ccncc2)n1 | -5.19
CCc1n[nH]c(C2CN(C(=O)c3cc(C4CC4)on3)CCO2)n1 (configuration not stated) | -6.43
CNC(=O)COc1ccc(CNCc2cc(F)ccc2F)cc1 | 3.53
Cc1nc(-c2ccsc2)ccc1C(=O)N(C)CC(F)(F)F | -1.54
CC(=O)c1ccc(C(=O)NCC2Cc3ccccc3O2)s1 (configuration not stated) | 3.82
NCc1csc(CCc2ccccc2)n1 | -0.138
CN(Cc1nc(-c2ccccc2)c[nH]1)C(=O)NCC(=O)NC(C)(C)C | 13.4
CN(CCC#N)C(=O)CN(C1CC1)C1CCc2ccccc21 (configuration not stated) | -4.74
COCCCn1ccc(NC(=O)NCCc2cccnc2)n1 | -0.996
Cc1ccc(-c2nnc(C(C)NCCn3cc(C)cn3)o2)cc1 (configuration not stated) | -15.8
Cc1cccc(CNCC2COC3(CCCCC3)O2)c1C (configuration not stated) | -139
CS(=O)(=O)CCNC(=O)N(Cc1ccoc1)C1CCCCC1 | 5.72
NC(=O)CN1CCCN(C(=O)COc2cccc(F)c2)CC1 | -1.97
CN(C)C(=O)N1CCN(c2cc(N3CCCC3CO)ncn2)CC1 (configuration not stated) | -1.81
CCCNC(=O)C1CCN(CC(O)c2ccccc2C(F)(F)F)CC1 (configuration not stated) | 3.21
Cc1nc(C)c(COc2ccc(N(C)S(C)(=O)=O)cc2)s1 | 23.2
Cc1ccc(NCc2cc(C#N)ccc2F)cc1-n1nnnc1C | -1.66
O=C(Nc1ccnn1Cc1ccccc1Cl)C1CCS(=O)(=O)C1 (configuration not stated) | -3.95
N#CC1C(=O)Nc2c(cnn2C2CCCC2)C12CCCC2 (configuration not stated) | -7.54

SMILES | cytotoxicity at 10 µM [%]
Cn1cc(CCCNC(=O)NC2CCN(CC(F)(F)F)C2=O)cn1 (configuration not stated) | 6.51
c1cncc(-c2ccnn2CN2CCOCC2)c1 | 3.44
Cc1cc(CN(C)C2CCCN(c3cccnn3)C2)on1 (configuration not stated) | 16
CCN(CC)C(=O)CCNC(=O)N1CCC(c2ccccc2)C1 (configuration not stated) | -3.26
Cn1ccc(C(=O)N2CCC3(CC2)CC(Nc2cnccn2)CO3)n1 (configuration not stated) | 4.35
CN(C)CCOCC1CN(CCN(C)C)Cc2ccnn2C1 (configuration not stated) | 0.656
O=C(c1ccncc1)N1CCN2C[C@H](Oc3cccnc3)C[C@H]2C1 | 2.83
CCOC(=O)CNc1nc(COC)nc2c1cnn2C | 9
COc1ccc(OCc2cc(C(=O)N3CCC(O)CC3)n[nH]2)c(Cl)c1 | -1.69
Cc1csc(CN(C)CCOc2ccccc2)n1 | -3.18
CC(C)n1ccnc1C1CCCN(Cc2ccc(F)c(F)c2)C1 (configuration not stated) | 3.89
O=C(c1cc(=O)[nH][nH]1)N1CCCC2(CCC(=O)N(C3CCCC3)C2)C1 (configuration not stated) | 0.988
Cc1ccc([C@@H]2CN(C(=O)c3cc(C)n[nH]3)C[C@H]2NC(=O)C2CC2)cc1 | -7.77
CC(C)N1CCC(CC(=O)N(C)C(C)c2cncs2)CC1 (configuration not stated) | 3.65
CCC[C@@H]1CN(c2ncnc3ccsc23)C[C@H]1NS(C)(=O)=O | 3.73
CCOCCNC(=O)c1cccc(S(=O)(=O)NC[C@@H]2C[C@H](F)CN2)c1 | -18.8
Cc1cc(C(=O)N2CCN(C(=O)CC(C)C)[C@@H]3CS(=O)(=O)C[C@@H]32)no1 | -5.45
CSc1nccc(NCC2CNCCOC2)n1 (configuration not stated) | -5.13
COCc1ncc(-c2nccn2CCS(C)(=O)=O)cn1 | -17.2
Cc1noc(-c2ccc(N(C)Cc3ccncc3C)nc2)n1 | -15.1
O=C1CCCCCN1Cc1cccc(OC(F)F)c1 | -6.4
COc1cccc(C2CCN2C(=O)c2cnccn2)c1 (configuration not stated) | 12.2
O=C(c1coc(COc2ccccc2F)n1)N1CCCO1 | 6.29

SMILES | cytotoxicity at 10 µM [%]
CCn1nc(C)c(NC(=O)CN2CCN(C(C)=O)CC2)c1C | -6.67
CN1CCCCCC1C(=O)NCCCn1ncc2ccccc21 (configuration not stated) | -1.43
CC(=O)N1CCCn2nc(CNS(=O)(=O)Cc3ccccc3)cc2C1 | -6.19
CC(=O)NCC1CCC2(CCN(c3ncc(C)cn3)CC2)O1 (configuration not stated) | -3.09
COCCN1CCN(Cc2ccc(OCc3nccn3C)cc2)CC1 | -7.11
Cc1cc(C)c(CNC(=O)N(C)Cc2cccc(C#N)c2)c(=O)[nH]1 | -5.49
Cc1ncc2c(n1)CN(CC(=O)NCCOc1ccccc1)CC2 | -8.66
Cc1nc(CN2CCc3nn(C)c(=O)cc3C2)oc1C | -2.74
Cc1cc(C)n(CC2CCCN2C(=O)c2cccc(C#N)c2)n1 (configuration not stated) | -9.19
Cc1ccc(-c2nc(C(=O)N3CCOCC3)cs2)c(C)c1 | 0.22
CC(C)c1ccc(OCCC(=O)N2CCCN(C(N)=O)CC2)cc1 | -15.5
Cn1cc(C(=O)NCC2CCN(C(=O)NC3CCCCC3)CC2)cn1 | -4.92
Cc1ccc(-c2n[nH]cc2CNCC2CCN(CC(C)O)CC2)cc1 (configuration not stated) | -16.6
Cc1nn(C)c(Cl)c1C1CCCN1C(=O)c1ccnn1C (configuration not stated) | -4.87
CC1CCCN(C(=O)CNC(=O)c2ccoc2)C1 (configuration not stated) | -0.775
CN(Cc1ccc(F)cc1)C(=O)CN1CCOC(Cn2cccn2)C1 (configuration not stated) | 2.2
CCn1ccnc1CN1CCCN(C(=O)c2cnc(C)cn2)CC1 | -12.3
Cc1nc(CN2CCCN(C(=O)c3c(C)oc(C)c3C)CC2)cs1 | -14
Cc1nc(C)c(CN2CCOC(CN(C)c3cccnn3)C2)s1 (configuration not stated) | -7.16
CCOCC(O)CN1CCN(C(=O)c2cccc3[nH]ncc23)CC1 (configuration not stated) | -12.8
COc1ccc(Cl)cc1C(=O)N(C)Cc1cc(C)on1 | -22.9
O=C(CN1CCN(c2ccc3nncn3n2)CC1)NC1CCCCC1 | -12.6
Cc1noc(C2CCN(C(=O)CCNc3ncccn3)CC2)n1 | -6.38

SMILES | cytotoxicity at 10 µM [%]
Cc1ccc(SCC(=O)NS(=O)(=O)c2ccc3c(c2)OCCO3)cc1 | -22.1
COc1ccccc1OCCN1CCCC(c2cc(C(N)=O)[nH]n2)C1 (configuration not stated) | 3.71
COc1ccnc(N2CCN(C(=O)Cc3ccc(C)s3)CC2)n1 | 0.818
Cc1ccccc1CN(C)Cc1nc2c(cnn2C)c(=O)[nH]1 | 2.51
Nc1ccc(-c2cnc(C3CCCN3)cn2)cn1 (configuration not stated) | 2.19
CCN(CC)C(=O)CN1CCc2c(nc(C3CCNCC3)nc2NC)C1 | 5.07
N[C@@H](Cc1ccccc1)c1nnc(S(=O)(=O)Cc2cccc(Cl)c2)o1 | 7.87
COc1ccc(C[C@H]2CN(c3nnc(C)s3)CC[C@@H]2OC)cc1 | -3.23
O=C(c1ccco1)N1CCc2c(COCC3CC3)cncc2C1 | -71.3
CC(C)n1nc(CNc2ncccn2)c2c1CN(C)CC2 | -142
Cc1noc(C)c1CN1CC[C@H]2OCC[C@@H](C(=O)NCC3CC3)[C@@H]2C1 | -8.55
COCC(=O)Nc1ccc2c(c1)C1(CCOCC1)CN2CCF | -99.6
O=S(=O)(C1CC1)N1CCCn2cnc(COc3cccnc3)c2C1 | 1.4
CCN1CCC2(CN(C(=O)N(C)C)CC23CCNCC3)C1=O (configuration not stated) | 4.29
CC(C)N1CCC(N2CCC(C(=O)N(C)C)CC2)CC1 | 4.71
COCCN1CCc2c(c(COc3cccnc3)nn2C)C1 | -113
Fc1cnc(N2CCCC3(CCN(Cc4ccco4)C3)C2)nc1 (configuration not stated) | -84.9
CC(C)NC(=O)N1CCCn2cnc(CO)c2C1 | -151
CC(c1cn2ccsc2n1)n1cc2[nH]cccc-2c1=O (configuration not stated) | -1.97
Cc1cc2cccc(NC(=O)N3CC[C@H]4CC[C@@H](C3)N4C)c2o1 | 7.89
